In ChEMBL document CHEMBL1649115, “Enhanced susceptibility to antifungal oligopeptides in yeast strains overexpressing ABC multidrug efflux pumps” (Antimicrob Agents Chemother, 2008):
Values after ≈ are worked out from the molar mass of the structure shown. Non-standard residues stand in square brackets, D forms with d. Residues, ends and D or L forms follow the SMILES beside them. Phe(3-F) = N[C@@H](Cc1cccc(F)c1)C(=O)O

Legend:
Candida albicans [1] = test: Antifungal activity against fluconazole resistant Candida albicans isolate B4 overexpressing MDR1 in RPMI-1640 buffered medium after 24 hrs by microdilution method; type: functional; conditions: Candida albicans, isolate B4, 24 h; read-out: MIC
Procedure, shortened: (§1)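 C. albicans cells were grown in 2% glucose, 1% yeast extract, 1% Bacto peptone medium before testing. […] CARE-2 fingerprinting confirmed that each pair is a single strain.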

Saccharomyces cerevisiae [2] = test: Drug uptake in Saccharomyces cerevisiae ADCDR2 expressing Candida albicans CDR2 efflux pump at 200 uM pretreated for 10 mins measured after 60 mins by fluorescamine staining; type: ADME, organism-based; conditions: in vivo, 1 h
Saccharomyces cerevisiae [3] = test: Drug uptake in Saccharomyces cerevisiae AD12345678 at 200 uM pretreated for 10 mins measured after 60 mins by fluorescamine staining; type: ADME, organism-based; conditions: in vivo, 1 h
Saccharomyces cerevisiae [4] = test: Antifungal activity against Saccharomyces cerevisiae ADMDR1 expressing Candida albicans MDR1 efflux pump in YNPG-proline medium after 24 hrs by microdilution method; type: functional; conditions: ADMDR1, 24 h
Saccharomyces cerevisiae [5] = test: Prodrug stability in Saccharomyces cerevisiae ADMDR1 expressing Candida albicans MDR1 efflux pump assessed as compound cleavage rate measured per mg of protein; type: ADME, organism-based; conditions: in vivo
Saccharomyces cerevisiae [6] = test: Antifungal activity against Saccharomyces cerevisiae ADCDR1 expressing Candida albicans CDR1 efflux pump in YNPG-proline medium after 24 hrs by microdilution method; type: functional; conditions: ADCDR1, 24 h
Candida albicans [7] = test: Antifungal activity against fluconazole resistant Candida albicans isolate Gu5 overexpressing CDR1 and CDR2 in RPMI-1640 buffered medium after 24 hrs by microdilution method; type: functional; conditions: isolate Gu5, 24 h
Procedure, shortened: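 C. albicans cells were grown in 2% glucose, 1% yeast extract, 1% Bacto peptone medium before testing. CARE-2 fingerprinting confirmed that each pair is a single strain.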

Saccharomyces cerevisiae [8] = test: Prodrug stability in Saccharomyces cerevisiae ADCDR2 expressing Candida albicans CDR2 efflux pump assessed as compound cleavage rate measured per mg of protein; type: ADME, organism-based; conditions: in vivo
Saccharomyces cerevisiae [9] = test: Antifungal activity against Saccharomyces cerevisiae AD12345678 in YNPG-proline medium after 24 hrs by microdilution method; type: functional; conditions: AD12345678, 24 h
Candida albicans [10] = test: Antifungal activity against fluconazole sensitive Candida albicans isolate Gu4 in RPMI-1640 buffered medium after 24 hrs by microdilution method; type: functional; conditions: Candida albicans, isolate Gu4, 24 h; read-out: MIC; procedure, shortened: as §1
Candida albicans [11] = test: Prodrug stability in fluconazole sensitive Candida albicans isolate B3 assessed as compound cleavage rate measured per mg of protein; type: ADME, organism-based; conditions: in vivo
Saccharomyces cerevisiae [12] = test: Prodrug stability in Saccharomyces cerevisiae AD12345678 assessed as compound cleavage rate measured per mg of protein; type: ADME, organism-based; conditions: in vivo
Saccharomyces cerevisiae [13] = test: Drug uptake in Saccharomyces cerevisiae ADCDR1 expressing Candida albicans CDR1 efflux pump at 200 uM pretreated for 10 mins measured after 60 mins by fluorescamine staining; type: ADME, organism-based; conditions: in vivo, 1 h
Candida albicans [14] = test: Antifungal activity against wild type Candida albicans 10261 in RPMI-1640 buffered medium after 24 hrs by microdilution method; type: functional; conditions: Candida albicans, 10261, 24 h; read-out: MIC; procedure, shortened: as §1
Candida albicans [15] = test: Prodrug stability in wild type Candida albicans 10261 assessed as compound cleavage rate measured per mg of protein; type: ADME, organism-based; conditions: in vivo
Saccharomyces cerevisiae [16] = test: Prodrug stability in wild type Saccharomyces cerevisiae ATCC 9763 assessed as compound cleavage rate measured per mg of protein; type: ADME, organism-based; conditions: in vivo
Saccharomyces cerevisiae [17] = test: Antifungal activity against wild type Saccharomyces cerevisiae ATCC 9763 in YNPG-proline medium after 24 hrs by microdilution method; type: functional; conditions: ATCC 9763, 24 h
Saccharomyces cerevisiae [18] = test: Antifungal activity against Saccharomyces cerevisiae ADCDR2 expressing Candida albicans CDR2 efflux pump in YNPG-proline medium after 24 hrs by microdilution method; type: functional; conditions: ADCDR2, 24 h
Candida albicans [19] = test: Prodrug stability in fluconazole sensitive Candida albicans isolate Gu4 assessed as compound cleavage rate measured per mg of protein; type: ADME, organism-based; conditions: in vivo
Procedure, shortened: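 Oligopeptides were incubated with cell extracts of the yeast cells, and their hydrolytic enzymes cleaved them. The amino acids released were quantified by the Cd-ninhydrin method.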

Saccharomyces cerevisiae [20] = test: Prodrug stability in Saccharomyces cerevisiae ADCDR1 expressing Candida albicans CDR1 efflux pump assessed as compound cleavage rate measured per mg of protein; type: ADME, organism-based; conditions: in vivo
Candida albicans [21] = test: Antifungal activity against fluconazole sensitive Candida albicans isolate B3 in RPMI-1640 buffered medium after 24 hrs by microdilution method; type: functional; conditions: Candida albicans, isolate B3, 24 h; read-out: MIC; procedure, shortened: as §1
Saccharomyces cerevisiae [22] = test: Drug uptake in Saccharomyces cerevisiae ADMDR1 expressing Candida albicans MDR1 efflux pump at 200 uM pretreated for 10 mins measured after 60 mins by fluorescamine staining; type: ADME, organism-based; conditions: in vivo, 1 h
Saccharomyces cerevisiae [23] = test: Antifungal activity against wild type Saccharomyces cerevisiae ATCC 9763 in YNPG medium containing 1 mg/ml […] after 24 hrs by microdilution method; type: functional; conditions: ATCC 9763, 24 h
Saccharomyces cerevisiae [24] = test: Antifungal activity against Saccharomyces cerevisiae ADMDR1 expressing Candida albicans MDR1 efflux pump in YNPG medium containing 1 mg/ml […] after 24 hrs by microdilution method; type: functional; conditions: ADMDR1, 24 h
Saccharomyces cerevisiae [25] = test: Antifungal activity against Saccharomyces cerevisiae ADCDR1 expressing Candida albicans CDR1 efflux pump in YNPG medium containing 1 mg/ml […] after 24 hrs by microdilution method; type: functional; conditions: ADCDR1, 24 h
Saccharomyces cerevisiae [26] = test: Antifungal activity against Saccharomyces cerevisiae AD12345678 in YNPG medium containing 1 mg/ml […] after 24 hrs by microdilution method; type: functional; conditions: AD12345678, 24 h
Saccharomyces cerevisiae [27] = test: Antifungal activity against Saccharomyces cerevisiae ADCDR2 expressing Candida albicans CDR2 efflux pump in YNPG medium containing 1 mg/ml […] after 24 hrs by microdilution method; type: functional; conditions: ADCDR2, 24 h
Saccharomyces cerevisiae [28] = test: Drug uptake in Saccharomyces cerevisiae ADCDR1 at 200 uM pretreated for 10 mins measured after 60 mins by fluorescamine staining in presence of fluconazole; type: ADME, organism-based; conditions: in vivo, 1 h
Saccharomyces cerevisiae [29] = test: Drug uptake in Saccharomyces cerevisiae ADCDR2 at 200 uM pretreated for 10 mins measured after 60 mins by fluorescamine staining in presence of fluconazole; type: ADME, organism-based; conditions: in vivo, 1 h
Saccharomyces cerevisiae [30] = test: Drug uptake in Saccharomyces cerevisiae AD12345678 at 200 uM pretreated for 10 mins measured after 60 mins by fluorescamine staining in presence of fluconazole; type: ADME, organism-based; conditions: in vivo, 1 h
Saccharomyces cerevisiae [31] = test: Drug uptake in Saccharomyces cerevisiae ADMDR1 at 50 uM pretreated for 10 mins measured after 60 mins by fluorescamine staining in presence of fluconazole; conditions: in vivo, 1 h

Row | SMILES | MIC (Candida albicans [1]) [µg/mL] | Drug uptake (Saccharomyces cerevisiae [2]) [nmol/min/mg] | Drug uptake (Saccharomyces cerevisiae [3]) [nmol/min/mg] | MIC (Saccharomyces cerevisiae [4]) [µg/mL] | MIC (Saccharomyces cerevisiae [6]) [µg/mL] | MIC (Candida albicans [7]) [µg/mL] | MIC (Saccharomyces cerevisiae [9]) [µg/mL] | MIC (Candida albicans [10]) [µg/mL] | Stability (Candida albicans [11]) [nmol/min] | Drug uptake (Saccharomyces cerevisiae [13]) [nmol/min/mg] | MIC (Candida albicans [14]) [µg/mL] | Stability (Candida albicans [15]) [nmol/min] | MIC (Saccharomyces cerevisiae [17]) [µg/mL] | MIC (Candida albicans [21]) [µg/mL] | Drug uptake (Saccharomyces cerevisiae [22]) [nmol/min/mg] | MIC (Saccharomyces cerevisiae [23]) [µg/mL] | MIC (Saccharomyces cerevisiae [24]) [µg/mL] | MIC (Saccharomyces cerevisiae [25]) [µg/mL] | MIC (Saccharomyces cerevisiae [26]) [µg/mL] | MIC (Saccharomyces cerevisiae [27]) [µg/mL] | also measured
1 | CSCC[C@H](NC(=O)[C@@H](N)CCSC)C(=O)N[C@@H](Cc1cccc(F)c1)C(=O)O (H-Met-Met-[Phe(3-F)]-OH) | 128 (≈ 287 µM) | 1.23 | 0.64 | 256 (≈ 575 µM) | 32 (≈ 71.8 µM) | 32 (≈ 71.8 µM) | 512 (≈ 1150 µM) | 128 (≈ 287 µM) | 20 | 1.11 | 128 (≈ 287 µM) | 20 | 256 (≈ 575 µM) | 128 (≈ 287 µM) | 0.67 | – | – | – | – | – | Stability (Saccharomyces cerevisiae [5]): 14 nmol/min; Stability (Saccharomyces cerevisiae [8]): 14 nmol/min; Stability (Saccharomyces cerevisiae [12]): 14 nmol/min; Stability (Saccharomyces cerevisiae [16]): 14 nmol/min; MIC (Saccharomyces cerevisiae [18]): 32 µg/mL (≈ 71.8 µM); Stability (Candida albicans [19]): 20 nmol/min; Stability (Saccharomyces cerevisiae [20]): 14 nmol/min
2 | [N-]=[N+]=CC(=O)CC[C@H](N)C(=O)O [6-DIAZO-5-OXO-L-NORLEUCINE] | 4 (≈ 23.4 µM) | 2.25 | 2 | – | – | 1 (≈ 5.84 µM) | – | 4 (≈ 23.4 µM) | – | 2.32 | 4 (≈ 23.4 µM) | – | – | 4 (≈ 23.4 µM) | 1.98 | 0.5 (≈ 2.92 µM) | 0.5 (≈ 2.92 µM) | 0.125 (≈ 0.73 µM) | 0.5 (≈ 2.92 µM) | 0.25 (≈ 1.46 µM) | –
3 | [N-]=[N+]=CC(=O)OC[C@H](N)C(=O)O [AZASERINE] | 32 (≈ 185 µM) | 1.92 | 1.75 | – | – | 16 (≈ 92.4 µM) | – | 16 (≈ 92.4 µM) | – | 2.15 | 16 (≈ 92.4 µM) | – | – | 32 (≈ 185 µM) | 1.7 | 2 (≈ 11.6 µM) | 2 (≈ 11.6 µM) | 1 (≈ 5.78 µM) | 2 (≈ 11.6 µM) | 1 (≈ 5.78 µM) | –
4 | NC(Cc1cccc(F)c1)C(=O)O (stereo not given) [M-FLUOROPHENYLALANINE] | 128 (≈ 699 µM) | 1.86 | 1.78 | – | – | 128 (≈ 699 µM) | – | 128 (≈ 699 µM) | – | 2.57 | 256 (≈ 1400 µM) | – | – | 128 (≈ 699 µM) | 1.63 | 32 (≈ 175 µM) | 32 (≈ 175 µM) | 16 (≈ 87.3 µM) | 32 (≈ 175 µM) | 16 (≈ 87.3 µM) | –
5 | C[C@@H]([C@H](N)C(=O)N[C@H](C(=O)O)[C@H]1O[C@@H](n2ccc(=O)[nH]c2=O)[C@H](O)[C@@H]1O)[C@H](O)c1ccc(O)cn1 [NIKKOMYCIN] | 8 (≈ 16.1 µM) | 0.97 | 0.33 | 128 (≈ 258 µM) | 16 (≈ 32.3 µM) | 4 (≈ 8.07 µM) | 128 (≈ 258 µM) | 16 (≈ 32.3 µM) | 0.3 | 1.08 | 32 (≈ 64.6 µM) | 0.3 | 128 (≈ 258 µM) | 8 (≈ 16.1 µM) | 0.32 | – | – | – | – | – | Drug uptake (Saccharomyces cerevisiae [28]): 0.98 nmol/min/mg; Drug uptake (Saccharomyces cerevisiae [29]): 0.88 nmol/min/mg; Drug uptake (Saccharomyces cerevisiae [30]): 0.32 nmol/min/mg; Drug uptake (Saccharomyces cerevisiae [31]): 0.34 nmol/min/mg; MIC (Saccharomyces cerevisiae [18]): 16 µg/mL (≈ 32.3 µM); Stability (Candida albicans [19]): 0.3 nmol/min
